PAFAH2 FP inh: inhibitors of human PAFAH2 | recombinant PAFAH2, FP-rhodamine activity probe, fluorescence polarization | Q99487 | AID 492956 | inhibition, % at 3.39 µM | 340,000 compounds, 0.99% hits;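 active means inhibition above the mean over all tested compounds plus 3 SD, cut at about 30% in these data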;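 further: inhibitors block probe labeling of enzyme so polarization drops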
Apaf-1 inh: blocks human Apaf-1 apoptosome activity; AID 489030; O14727; reconstituted apoptosome caspase-3 activity, DEVD-Rh110 fluorescence; 330,000 compounds, 0.71% hits; inhibition, % at 20 µM; active means inhibition of at least 40% at 20 µM
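detection = Rh110 fluorescence intensity | test system = biochemical Apaf-1 apoptosome reconstitution | also added = cytochrome c and DEVD-Rh110 substrate | schedule = 30 min plus 50 min, RT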
PAFAH1B3 FP inh: PAFAH1B3 (human) inhibition. Q15102. recombinant PAFAH1B3, FP-rhodamine probe, fluorescence polarization. inhibition, % at 3.39 µM. 340,000 compounds, 0.28% hits;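 active means inhibition above the screen-wide average of all tested compounds plus 3 SD, cut at about 25% in these data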
pPAFAH inh: inhibitors of human plasma PAF acetylhydrolase (pPAFAH) | 330,000 compounds, 1.5% hits | Q13093 | inhibition, % at 3.39 µM | AID 463082 | recombinant pPAFAH, FP-rhodamine probe fluorescence polarization;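 active means inhibition above the mean inhibition across the screen plus 3 SD, cut at about 25% in these data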;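 further: inhibitors block binding of the rhodamine activity-based probe so polarization drops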
Target sequence (Q13093 whole entry, looked up): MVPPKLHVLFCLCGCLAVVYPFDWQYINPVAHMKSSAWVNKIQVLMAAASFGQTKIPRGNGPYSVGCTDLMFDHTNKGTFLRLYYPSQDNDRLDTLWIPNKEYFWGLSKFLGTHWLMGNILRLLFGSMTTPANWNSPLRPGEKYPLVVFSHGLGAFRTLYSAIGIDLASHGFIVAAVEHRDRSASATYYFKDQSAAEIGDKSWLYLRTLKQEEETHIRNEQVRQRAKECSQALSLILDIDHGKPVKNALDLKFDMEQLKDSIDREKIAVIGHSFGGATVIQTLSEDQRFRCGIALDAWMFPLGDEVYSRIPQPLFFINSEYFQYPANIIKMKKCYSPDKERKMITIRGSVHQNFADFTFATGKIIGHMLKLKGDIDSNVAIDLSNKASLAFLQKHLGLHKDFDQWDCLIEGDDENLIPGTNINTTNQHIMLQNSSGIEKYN
PAFAH1B2 FP inh: inhibitors of human PAFAH1B2 | 340,000 compounds, 1.2% hits | AID 492953 | inhibition, % at 3.39 µM | recombinant PAFAH1B2, FP-rhodamine activity probe, fluorescence polarization;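 active means inhibition above the mean of all tested compounds plus 3 SD, cut at about 24% in these data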
Target sequence (P68402 whole entry, looked up): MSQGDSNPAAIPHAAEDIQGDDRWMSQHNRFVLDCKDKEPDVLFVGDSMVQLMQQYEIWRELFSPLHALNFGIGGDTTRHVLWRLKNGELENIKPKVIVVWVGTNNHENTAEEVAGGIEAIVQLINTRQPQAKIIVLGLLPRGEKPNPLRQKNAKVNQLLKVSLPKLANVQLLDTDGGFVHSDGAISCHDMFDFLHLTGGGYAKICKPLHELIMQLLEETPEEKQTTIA
Large screens that a line does not name were inactive; ! = a repeat was not active. Compounds with a hit are over-represented: about 3.1% of the library has one in this group of screens.

O=S1(=O)CCOC[C@H](CC2CCCCC2)N1Cc1ccc(Cl)cc1	PAFAH1B2 FP inh 29
CCOCCCNC(=O)Cc1c(C(=O)O)[nH]c2ccc(Cl)cc12	PAFAH1B2 FP inh 30
Cc1ccc(C(=O)N2CCCC(C(F)(F)F)C2)cc1S(=O)(=O)N1CCCCC1 (configuration not stated)	none
O=C(O)c1ccc(N/N=C/c2cc3cc4c(cc3nc2Cl)OCCO4)cc1	pPAFAH inh 30
CCc1cc2ccccc2nc1SCC(=O)Nc1cc(OC)c(OC)cc1C(=O)O	pPAFAH inh 33
O=c1c2c(C(F)(F)F)cc(C(F)(F)F)nc2[nH]n1-c1ccccc1	none
CC(C)Oc1cccc(C2NC(=O)c3ccccc3O2)c1 (configuration not stated)	none
CCCCC[C@@H]1C=C(C(=O)O)[C@H](c2ccc(Br)cc2)N1S(=O)(=O)c1ccc(C)cc1	PAFAH1B2 FP inh 27
COc1cc2cc(CN(Cc3nnnn3Cc3ccco3)C3CCCCC3)c(=O)[nH]c2cc1OC	pPAFAH inh 26.0
O=C(COC(=O)c1cc(=O)[nH]c2ccccc12)Nc1nc(-c2ccc(F)cc2)cs1	none (no result: Apaf-1 inh, pPAFAH inh)
COc1ccc(-c2[nH]nc3c2C(c2ccsc2)C(C#N)=C(N)O3)cc1 (configuration not stated)	none
CCCCCCCCOC(=O)c1ccc(N)cc1	PAFAH2 FP inh 55, pPAFAH inh 32
Cc1nc2ccccc2c(C)c1CC(=O)N(C)CC(=O)Nc1cccc(F)c1	none
COc1cc(S(=O)(=O)Nc2ccc(Br)cc2)ccc1N	pPAFAH inh 25
C[C@]12CCC[C@H](O1)c1c(cc3c(c1O)C(=O)c1c(O)cc(O)cc1C3=O)O2	PAFAH2 FP inh 30, pPAFAH inh 27
O=C(CN1C(=O)c2cccnc2Oc2ccc(Cl)cc21)N1CCCC1	none
Cc1nc(SCc2ccc(Br)cc2)[nH]c(=O)c1C	pPAFAH inh 34.3, PAFAH1B2 FP inh 74.0
O=C(COC(=O)c1sc2cc(F)ccc2c1Cl)Nc1ncc(Cl)cc1Cl	pPAFAH inh 31
O=C(CCCN1C(=O)/C(=C/c2ccccc2)SC1=S)Nc1ccccc1O	none
O=C(O)CN1C(=O)/C(=C\c2cccc(OCc3ccc(F)cc3)c2)SC1=S	PAFAH1B2 FP inh 28 (no result: pPAFAH inh)
CCS(=O)(=O)C1=NSC2=NC(=O)/C(=C\c3ccc(OS(=O)(=O)c4ccccc4)c(OC)c3)C(=N)N21	none
CCNC(=O)COC(=O)/C=C/c1cccs1	none
Cc1cccc(C(=O)NCC(=O)NC(C)CCc2ccccc2)c1 (configuration not stated)	none
Cc1ccccc1NS(=O)(=O)c1ccc(C(=O)NCC2CCCO2)cc1 (configuration not stated)	pPAFAH inh 25
Cc1cccc(N2CCN(C3CCCCC3NS(=O)(=O)c3ccccc3)CC2C)c1 (configuration not stated)	none
CN(Cc1ccccc1)C(=O)COC(=O)C12CC3CC(CC(Br)(C3)C1)C2	PAFAH1B2 FP inh 42
O=C(NC(NC1CCS(=O)(=O)C1)C(=O)c1cccs1)c1ccccc1 (configuration not stated)	none (no result: PAFAH2 FP inh, PAFAH1B3 FP inh, PAFAH1B2 FP inh)
C/C(=N/OC(=O)c1c(F)cccc1F)c1nccs1	none
CCOC(=O)c1cc(-c2ccccc2)sc1NC(=O)CSc1nncs1	none
CCOc1ncccc1C(=O)OCC(=O)Nc1c(C)cc(C)cc1C	PAFAH2 FP inh 34, pPAFAH inh 26
CC(C)C(=O)NC(c1ccccc1)c1cc([N+](=O)[O-])c2cccnc2c1O (configuration not stated)	pPAFAH inh 34
O=C(NCC1COCCO1)c1cc(COc2c(F)cccc2F)on1 (configuration not stated)	pPAFAH inh 25
COc1ccc(OCC(=O)OCC(=O)Nc2cc(S(=O)(=O)N3CCOCC3)ccc2Cl)cc1	pPAFAH inh 29
CC(C)(C)NC(=O)C(=O)NNC(=O)COc1ccc(Br)cc1	PAFAH1B2 FP inh 31
O=C(/C=C/c1ccc(O)c(O)c1)OCCc1ccccc1	PAFAH1B2 FP inh 34
O=C(O)c1ccc(-n2cccc2/C=C2/NC(=O)N(c3ccccc3)C2=O)cc1	pPAFAH inh 29
CCOC(=O)c1c(S(=O)(=O)NCC(=O)N2CCN(c3ccc(OC)cc3)CC2)c(C)n(C)c1C	none
NC(=O)COC(=O)c1ccc(Oc2ccccc2)cc1	none
Cc1nn(-c2ccccc2)c(Cl)c1C(=O)NCCCCNC(=O)c1c(C)nn(-c2ccccc2)c1Cl	none
CCCCN=CC1=C(O)CC(c2ccccc2)CC1=O (configuration not stated)	none
O=C(COC(=O)Cc1ccc(Cl)cc1)NC1CCCC1	pPAFAH inh 26
C=C1CC[C@@]23CC[C@]4(C)[C@@](OC2=O)([C@@H]3C1)[C@H]1O[C@H]1C1[C@@]2(C)CC[C@H](O)C(C)(C)C2CC[C@]14C (some centres not stated)	none
CCCC[C@@H]1C=C(C(=O)O)[C@H](c2ccc(Cl)cc2)N1S(=O)(=O)c1ccc(C)cc1	PAFAH1B2 FP inh 28
C=C1C(=O)[C@@]23[C@H](O)C[C@@H]4C(C)(C)CC[C@H](O)[C@@]4(C)[C@@H]2CC[C@@H]1[C@H]3O	PAFAH1B2 FP inh 86
O=c1c2ccccc2nc(N/N=C/c2c(O)ccc3ccccc23)n1O	pPAFAH inh 34
C[C@H]1COC(=O)[C@@H](Cc2ccc(F)cc2)C/C=C\C[C@@H](CC(=O)N[C@@H](CO)Cc2ccccc2)C(=O)N1	PAFAH1B2 FP inh 25.2
Cc1ccc(S(=O)(=O)N2CCOCC2)cc1NC(=O)COC(=O)Cc1ccccc1	none
O=C(CSc1nnc2c(n1)[nH]c1ccccc12)NCc1ccccc1F	none
N/C(=N\OC(=O)CCCc1ccccc1)c1ccccc1	none
C=CCCN(Cc1ccccc1)S(=O)(=O)c1cc(Br)ccc1Br	none
O=C(NNc1c2ccccc2nc2ccccc12)c1ccc(O)cc1	none
FC(F)(F)c1cc(CCN2C(=S)NC[C@@H]2Cc2ccccc2)cc(C(F)(F)F)c1	none
CC1CCCCN1CCNC(=O)c1ccc2c(=O)n(Cc3ccc(Cl)cc3)c(=S)[nH]c2c1 (configuration not stated)	none
Oc1ccc(Nc2nc3ccccc3nc2Nc2ccc(O)cc2)cc1	PAFAH1B3 FP inh 40, PAFAH1B2 FP inh 27
N#C/C(=C/c1cn[nH]c1-c1ccc(Br)cc1)C(=O)O	PAFAH1B2 FP inh 30
NC(=O)[C@@H]1CCCNc2c(I)cc([N+](=O)[O-])cc2C(=O)N[C@@H](CCCN=C(N)N)C(=O)N[C@@H](CCCN=C(N)N)C(=O)N1	Apaf-1 inh 41 (no result: PAFAH2 FP inh, PAFAH1B3 FP inh, PAFAH1B2 FP inh)
Cc1nc(SCCc2ccccc2)[nH]c(=O)c1C	pPAFAH inh 26.6
CCN(CC(=O)Nc1ccc(NC(C)=O)cc1)Cc1c(O)ccc2cc(Br)ccc12	PAFAH1B2 FP inh 67.8
Cc1ccsc1/C=C1\SC(N2CC(C)OC(C)C2)=NC1=O (configuration not stated)	none
O=C1C(=O)N(CNc2ccccn2)c2ccccc21	pPAFAH inh 29
COc1cccc(OC)c1C(=O)NNS(=O)(=O)c1ccc2ccccc2c1	none (no result: pPAFAH inh)
CC(Sc1ccc(Cl)cc1)C(=O)Nc1ccc(S(=O)(=O)N2CCOCC2)cc1 (configuration not stated)	PAFAH1B2 FP inh 31
Cc1csc(CNc2ncnc3ccc(-c4ccccc4Cl)cc23)c1	pPAFAH inh 28.7
